Assay results published in PMC6393846 (Future Microbiology, 2019).
In brackets after ≈: the same amount, converted by molar mass.

Key:
[1] = test system: S. epidermidis 126 (hGISE clinical isolate); assay: Broth microdilution MIC/MBC, clinical isolate; type: cell-based, Staphylococcus epidermidis; settings: for MIC: Staphylococcus epidermidis
[2] = test system: Staphylococcus epidermidis ATCC 12228; settings: for reduction of the MIC of the antibiotic in the presence of PlnJK: 12.5 μM PlnJK with antibiotic versus antibiotic alone
[3] = test system: S. epidermidis; assay: Antibiotics combined with plantaricins, summary statements; type: cell-based, Staphylococcus epidermidis; settings: summary in abstract/discussion; PlnEF with antibiotic; strain not specified
Summary of the method: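 Broth microdilution with S. epidermidis grown overnight in LB at 37 °C with shaking and adjusted by viable count. Twofold antibiotic series: vancomycin and teicoplanin 0.097–50 μg/ml, gentamicin 0.0097–5 μg/ml, tetracycline 0.016–8 μg/ml. Each well also held a fixed paired plantaricin at 12.5 or 6.25 μM, each partner peptide equimolar. MIC/MBC read after 20 h.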

[4] = test system: Staphylococcus epidermidis ATCC 12228; assay: microbe, parasite or virus in culture; settings: ATCC12228
[5] = 12.5 μM PlnEF with antibiotic versus antibiotic alone

reduction of the MIC of the antibiotic in the presence of PlnEF [1, 5] [fold] | MIC [1] [µg/mL] | reduction of the MIC of the antibiotic in the presence of PlnEF [2, 5] [fold] | reduction of the MIC of the antibiotic in the presence of PlnJK [2] | MIC [4] [µg/mL] | Molecule | enhancement of the effects of the antibiotic by plantaricin [3] [fold] | MBC [4] [µg/mL] | reduction of the MBC of the antibiotic in the presence of PlnEF [1, 5] [fold]
125 | ≥ 2 | 500 |  |  | CN(C)[C@@H]1C(O)=C(C(N)=O)C(=O)[C@@]2(O)C(O)=C3C(=O)c4c(O)cccc4[C@@](C)(O)[C@H]3C[C@@H]12 [Tetracycline] | > 500 |  | 
 |  |  | twofold |  | Teicoplanin | > 30 |  | 
 |  |  |  | 3.1 (≈ 2.14 µM) | CN[C@H](CC(C)C)C(=O)N[C@H]1C(=O)N[C@@H](CC(N)=O)C(=O)N[C@H]2C(=O)N[C@H]3C(=O)N[C@H](C(=O)N[C@H](C(=O)O)c4cc(O)cc(O)c4-c4cc3ccc4O)[C@H](O)c3ccc(c(Cl)c3)Oc3cc2cc(c3O[C@@H]2O[C@H](CO)[C@@H](O)[C@H](O)[C@H]2O[C@H]2C[C@](C)(N)[C@H](O)[C@H](C)O2)Oc2ccc(cc2Cl)[C@H]1O [Vancomycin] | > 30 | 6.25 (≈ 4.31 µM) | 
500 | > 5 |  | approximately sevenfold | 0.31 (≈ 0.649 µM) | CNC(C)C1CCC(N)C(OC2C(N)CC(N)C(OC3OCC(C)(O)C(NC)C3O)C2O)O1 (stereo not drawn) [Gentamicin] | > 500 |  | 260
